Measurements reported in ChEMBL document CHEMBL3745713, “Bromotyrosine-derived metabolites from an Indonesian marine sponge in the family Aplysinellidae (Order Verongiida)” (Bioorg Med Chem Lett, 2016).

Legend:
MCF7 [1] = test: Cytotoxicity against human MCF7 cells assessed as cell growth at 5 uM measured at 72 hrs by CyQuant proliferation assay relative to control; format: functional; settings: MCF7, 72 h, read-out: Activity
Method in brief: (§1)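 Single-concentration screen at 50 and 5 μM across the cancer lines and normal mouse NIH3T3 fibroblasts. Cell growth was read by CyQuant proliferation assay at 72 h. Values are expressed relative to DMSO-treated control. Done in triplicate, one experiment (n=1).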

[2] = Cytotoxicity against human A2780S/CP5 cells assessed as cell growth at 5 uM measured at 72 hrs by CyQuant proliferation assay relative to control; format: functional; settings: A2780S/CP5, 72 h, read-out: Activity; method in brief: as §1
[3] = Cytotoxicity against human U251MG cells assessed as cell growth at 50 uM measured at 72 hrs by CyQuant proliferation assay relative to control; format: functional; settings: U-251, 72 h, read-out: Activity; method in brief: as §1
[4] = Cytotoxicity against human A2780S/CP5 cells assessed as cell growth at 50 uM measured at 72 hrs by CyQuant proliferation assay relative to control; format: functional; settings: A2780S/CP5, 72 h, read-out: Activity; method in brief: as §1
[5] = Cytotoxicity against mouse NIH/3T3 cells assessed as cell growth at 50 uM measured at 72 hrs by CyQuant proliferation assay relative to control; format: cell-based, NIH3T3; settings: read-out: Activity; method in brief: as §1
A549 [6] = test: Cytotoxicity against human A549 cells assessed as cell growth at 5 uM measured at 72 hrs by CyQuant proliferation assay relative to control; format: functional; settings: A549, 72 h, read-out: Activity; method in brief: as §1
MCF7 [7] = test: Cytotoxicity against human MCF7 cells assessed as cell growth at 50 uM measured at 72 hrs by CyQuant proliferation assay relative to control; format: functional; settings: MCF7, 72 h, read-out: Activity; method in brief: as §1
[8] = biological target: Beta-secretase 1 (Homo sapiens) (UniProt P56817); test: Inhibition of BACE1 (unknown origin) using BACE ED as substrate at 31.4 uM by EFC assay
[9] = Cytotoxicity against human A2780S cells assessed as cell growth at 5 uM measured at 72 hrs by CyQuant proliferation assay relative to control; format: functional; settings: A2780, 72 h, read-out: Activity; method in brief: as §1
[10] = Cytotoxicity against human A2780S cells assessed as cell growth at 50 uM measured at 72 hrs by CyQuant proliferation assay relative to control; format: functional; settings: A2780, 72 h, read-out: Activity; method in brief: as §1
[11] = Cytotoxicity against human U251MG cells assessed as cell growth at 5 uM measured at 72 hrs by CyQuant proliferation assay relative to control; format: functional; settings: U-251, 72 h, read-out: Activity; method in brief: as §1
A549 [12] = test: Cytotoxicity against human A549 cells assessed as cell growth at 50 uM measured at 72 hrs by CyQuant proliferation assay relative to control; format: functional; settings: A549, 72 h, read-out: Activity; method in brief: as §1
[13] = Cytotoxicity against mouse NIH/3T3 cells assessed as cell growth at 5 uM measured at 72 hrs by CyQuant proliferation assay relative to control; format: cell-based, NIH3T3; settings: read-out: Activity; method in brief: as §1
[14] = Cytotoxicity against human A2780S/CP5 cells by CyQuant proliferation assay; format: functional, cell-based
Method in brief: (§2)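 CyQuant proliferation assay in A2780S, cisplatin-resistant A2780CP (SCP5) and U251MG cells. Cells were exposed to varying concentrations, maximum 50 μM, and compared with solvent-only treated cells. IC50 was determined from triplicates, two independent experiments (n=2).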

[15] = Cytotoxicity against human U251MG cells by CyQuant proliferation assay; format: functional, cell-based; settings: U-251; method in brief: as §2
[16] = Cytotoxicity against human A2780S cells by CyQuant proliferation assay; format: functional, cell-based; settings: A2780; method in brief: as §2
[17] = biological target: Beta-secretase 1 (Homo sapiens) (UniProt P56817); test: Inhibition of BACE1 (unknown origin) using BACE ED as substrate at 48.3 uM by EFC assay
[18] = biological target: Beta-secretase 1 (Homo sapiens) (UniProt P56817); test: Inhibition of BACE1 (unknown origin) using BACE ED as substrate at 41.7 uM by EFC assay
[19] = Cytotoxicity against human A2780S cells assessed as cell growth at 20 uM measured at 72 hrs by CyQuant proliferation assay relative to control; format: functional; settings: A2780, 72 h, read-out: Activity
[20] = Cytotoxicity against human U251MG cells assessed as cell growth at 20 uM measured at 72 hrs by CyQuant proliferation assay relative to control; format: functional; settings: U-251, 72 h, read-out: Activity
MCF7 [21] = test: Cytotoxicity against human MCF7 cells assessed as cell growth at 20 uM measured at 72 hrs by CyQuant proliferation assay relative to control; format: functional; settings: MCF7, 72 h, read-out: Activity
[22] = Cytotoxicity against human A2780S/CP5 cells assessed as cell growth at 20 uM measured at 72 hrs by CyQuant proliferation assay relative to control; format: functional; settings: A2780S/CP5, 72 h, read-out: Activity
[23] = Cytotoxicity against mouse NIH/3T3 cells assessed as cell growth at 20 uM measured at 72 hrs by CyQuant proliferation assay relative to control; format: cell-based; settings: nih3t3, 72 h
A549 [24] = test: Cytotoxicity against human A549 cells assessed as cell growth at 20 uM measured at 72 hrs by CyQuant proliferation assay relative to control; format: functional; settings: A549, 72 h, read-out: Activity
[25] = biological target: Beta-secretase 1 (Homo sapiens) (UniProt P56817); test: Inhibition of BACE1 (unknown origin) using BACE ED as substrate at 42 uM by EFC assay
[26] = biological target: Beta-secretase 1 (Homo sapiens) (UniProt P56817); test: Inhibition of BACE1 (unknown origin) using BACE ED as substrate at 41.9 uM by EFC assay
[27] = biological target: Beta-secretase 1 (Homo sapiens) (UniProt P56817); test: Inhibition of BACE1 (unknown origin) using BACE ED as substrate at 30.6 uM by EFC assay
[28] = biological target: Beta-secretase 1 (Homo sapiens) (UniProt P56817); test: Inhibition of BACE1 (unknown origin) using BACE ED as substrate at 31.8 uM by EFC assay
[29] = biological target: Beta-secretase 1 (Homo sapiens) (UniProt P56817); test: Inhibition of BACE1 (unknown origin) using BACE ED as substrate at 39.6 uM by EFC assay
[30] = Cytotoxicity against mouse NIH/3T3 cells assessed as cell growth at 25 uM measured at 72 hrs by CyQuant proliferation assay relative to control; format: cell-based, NIH3T3; settings: read-out: Activity
MCF7 [31] = test: Cytotoxicity against human MCF7 cells assessed as cell growth at 25 uM measured at 72 hrs by CyQuant proliferation assay relative to control; format: functional; settings: MCF7, 72 h, read-out: Activity
[32] = Cytotoxicity against human A2780S/CP5 cells assessed as cell growth at 25 uM measured at 72 hrs by CyQuant proliferation assay relative to control; format: functional; settings: A2780S/CP5, 72 h, read-out: Activity
[33] = Cytotoxicity against human A2780S cells assessed as cell growth at 25 uM measured at 72 hrs by CyQuant proliferation assay relative to control; format: functional; settings: A2780, 72 h, read-out: Activity
A549 [34] = test: Cytotoxicity against human A549 cells assessed as cell growth at 25 uM measured at 72 hrs by CyQuant proliferation assay relative to control; format: functional; settings: A549, 72 h, read-out: Activity
[35] = Cytotoxicity against human U251MG cells assessed as cell growth at 25 uM measured at 72 hrs by CyQuant proliferation assay relative to control; format: functional; settings: U-251, 72 h, read-out: Activity
[36] = biological target: Beta-secretase 1 (Homo sapiens) (UniProt P56817); test: Inhibition of BACE1 (unknown origin) using BACE ED as substrate at 42.6 uM by EFC assay

Sequence of Beta-secretase 1 (Homo sapiens) (P56817 whole entry): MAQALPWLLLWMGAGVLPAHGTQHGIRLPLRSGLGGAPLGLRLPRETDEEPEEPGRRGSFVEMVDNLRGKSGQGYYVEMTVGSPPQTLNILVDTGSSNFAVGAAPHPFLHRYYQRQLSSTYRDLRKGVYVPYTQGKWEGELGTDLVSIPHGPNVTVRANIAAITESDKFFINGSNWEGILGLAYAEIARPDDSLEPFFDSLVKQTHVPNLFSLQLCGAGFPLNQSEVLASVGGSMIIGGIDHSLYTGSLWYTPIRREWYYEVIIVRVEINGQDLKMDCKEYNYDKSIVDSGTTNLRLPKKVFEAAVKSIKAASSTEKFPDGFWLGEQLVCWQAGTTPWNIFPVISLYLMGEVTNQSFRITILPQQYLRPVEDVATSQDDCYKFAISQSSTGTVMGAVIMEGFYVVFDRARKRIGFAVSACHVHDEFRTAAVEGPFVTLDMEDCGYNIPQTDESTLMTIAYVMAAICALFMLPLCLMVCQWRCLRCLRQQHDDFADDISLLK

| Structure (SMILES) | growth at 5 µM (MCF7 [1]) [%] | growth at 5 µM [2] [%] | growth at 50 µM [3] [%] | growth at 50 µM [4] [%] | viability at 72 h, 50 µM [5] [%] | growth at 5 µM (A549 [6]) [%] | growth at 50 µM (MCF7 [7]) [%] | growth at 5 µM [9] [%] | growth at 50 µM [10] [%] | growth at 5 µM [11] [%] | growth at 50 µM (A549 [12]) [%] | viability at 72 h, 5 µM [13] [%] | also measured |
| --- | --- | --- | --- | --- | --- | --- | --- | --- | --- | --- | --- | --- | --- |
| CCCCCCC(C)CCCCCCCC(=O)NCCc1cc(Br)c(OCCCNC(=O)C2=NO[C@@]3(C=C(Br)C(OC)=C(Br)[C@H]3O)C2)c(Br)c1 (stereo not given in full) | 104 | 109 | 97 | 79 | 95 | 89 | 101 | 85 | 87 | 99 | 105 | 94 | inhibition [8]: 70% |
| CNCCCOc1c(Br)cc(CCNC(=O)/C(Cc2ccc(O)c(Br)c2)=N/O)cc1Br | 100 | 94 | 40 | 51 | 105 | 97 | 69 | 82 | 26 | 111 | 64 | 99 | IC50 [14]: > 50 µM; IC50 [15]: > 50 µM; IC50 [16]: > 50 µM; inhibition [17]: 48% |
| COC1=C(Br)[C@@H](O)[C@]2(C=C1Br)CC(C(=O)NCCCOc1c(Br)cc(CCN)cc1Br)=NO2 [ARAPLYSILLIN 1] | 36 | 11 | 30 | 22 | 7 | 16 | 71 | 8 | 14 | 32 | 17 | 38 | inhibition [18]: 27% |
| COc1cc([C@@H]2c3cc4c(cc3[C@@H](O[C@@H]3O[C@@H]5CO[C@@H](C)O[C@H]5[C@H](O)[C@H]3O)[C@H]3COC(=O)[C@H]23)OCO4)cc(OC)c1O [ETOPOSIDE] |  |  |  |  |  |  |  |  |  |  |  |  | growth at 20 µM [19]: 35%; growth at 20 µM [20]: 21%; growth at 20 µM (MCF7 [21]): 46%; growth at 20 µM [22]: 33%; Activity [23]: 46%; growth at 20 µM (A549 [24]): 49% |
| COc1c(Br)cc(C/C(=N\O)C(=O)NCCCOc2c(Br)cc(CCN)cc2Br)c(O)c1Br | 97 | 96 | 20 | 9 | 104 | 96 | 27 | 60 | 9 | 111 | 21 | 102 | IC50 [14]: 40 µM; IC50 [15]: 50 µM; IC50 [16]: 20 µM; inhibition [25]: 36% |
| CCCCCCC(C)CCCCCCCCC(=O)NCCc1cc(Br)c(OCCCNC(=O)C2=NO[C@@]3(C=C(Br)C(OC)=C(Br)[C@H]3O)C2)c(Br)c1 (stereo not given in full) | 106 | 100 | 101 | 78 | 102 | 82 | 109 | 90 | 88 | 100 | 106 | 98 |  |
| COC1=C(Br)[C@@H](O)[C@]2(C=C1Br)CC(C(=O)NCCCOc1c(Br)cc(C(=O)O)cc1Br)=NO2 | 86 | 33 | 39 | 25 | 29 | 81 | 60 | 37 | 21 | 101 | 68 | 94 | inhibition [26]: 35% |
| CCCCC(C)CCC/C=C\CCCCCCC(=O)NCCc1cc(Br)c(OCCCNC(=O)C2=NO[C@@]3(C=C(Br)C(OC)=C(Br)[C@H]3O)C2)c(Br)c1 (stereo not given in full) | 105 | 105 | 90 | 66 | 98 | 98 | 104 | 82 | 76 | 98 | 104 | 100 | inhibition [27]: 60% |
| COC1=C(Br)[C@@H](O)[C@]2(C=C1Br)CC(C(=O)NCCCOc1c(Br)cc(CCNC(=O)CCCCCCCCCCCC(C)C)cc1Br)=NO2 | 103 | 68 | 80 | 48 | 95 | 88 | 64 | 77 | 18 | 98 | 85 | 88 | inhibition [28]: 57% |
| COC1=C(Br)[C@@H](O)[C@]2(C=C1Br)CC(C(=O)NCCCOc1c(Br)cc(CCNC(=N)N)cc1Br)=NO2 | 98 | 45 | 32 | 8 | 25 | 85 | 24 | 78 | 12 | 94 | 48 | 100 | inhibition [29]: 40% |
| O=C(CCCCCCC(=O)Nc1ccccc1)NO [VORINOSTAT] |  |  |  |  |  |  |  |  |  |  |  |  | viability at 72 h, 25 µM [30]: 46%; growth at 25 µM (MCF7 [31]): 52%; growth at 25 µM [32]: 18%; growth at 25 µM [33]: 23%; growth at 25 µM (A549 [34]): 51%; growth at 25 µM [35]: 20% |
| CNCCCOc1c(Br)cc(CCNC(=O)/C(Cc2cc(Br)c(OC)c(Br)c2)=N/O)cc1Br | 50 | 29 | 30 | 10 | 3 | 42 | 58 | 11 | 13 | 17 | 11 | 101 | inhibition [25]: 74% |
| COc1c(Br)cc(C/C(=N\O)C(=O)NCCc2cc(Br)c(OCCCN)c(Br)c2)cc1Br | 95 | 78 | 24 | 12 | 16 | 92 | 26 | 81 | 11 | 107 | 24 | 105 | inhibition [36]: 62% |
